Screening data deposited in PubChem BioAssay by several laboratories.
The list is not random: actives were taken first. Their share in the collection is about 3.6%.
FGF22 binding – shifts melting point of recombinant human FGF22 | AID 651658 | 340,000 compounds, 1.5% hits | Q9HCT0 | activity (Tm shift, normalised), % at 9.99 µM | recombinant FGF22 thermal shift, SYPRO orange fluorescence; percent of sucrose octasulfate shift, DMSO zero;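 active = mean Tm shift, scaled 0 neutral to 100 positive control, at about 1.3% or above, every replicate too, limit read from the data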
Target sequence (Q9HCT0 whole entry, looked up): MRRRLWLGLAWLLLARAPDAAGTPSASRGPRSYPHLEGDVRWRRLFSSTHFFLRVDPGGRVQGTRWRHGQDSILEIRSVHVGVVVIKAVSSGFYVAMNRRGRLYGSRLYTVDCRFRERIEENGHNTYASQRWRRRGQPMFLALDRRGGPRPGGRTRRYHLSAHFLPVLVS
NS3 helicase inh – blocks Hepatitis C virus NS3 helicase unwinding; AID 1800; NS3 helicase DNA unwinding, Cy5 molecular beacon fluorescence; inhibition, % at 10.9 µM; 290,000 compounds, 0.56% hits;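 active = inhibition above the mean of all tested compounds plus 3 SD, set per campaign, cut at about 35% in these data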;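 also: 0% = DMSO wells and 100% = thioflavine S control wells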
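Test system: hepatitis C virus NS3 helicase domain fragment enzyme. Also added: annealed dual-labelled DNA beacon duplex, ATP-started. Timing: 60 min unwinding reaction at 25 °C after ATP addition. Technique: Cy5 fluorescence. Measure: % inhibition of unwinding.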
GRIN3A LBD mod – modulates the human NR3A ligand-binding domain; Tm shift relative to glycine control, % at 25 µM; NR3A LBD differential scanning fluorimetry, Tm shift; 0% = protein alone, 100% = glycine-bound protein; 340,000 compounds, 2.5% hits;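 active = melting temperature shift of at least 10% of the positive control shift, at one fixed dose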
DNA FID counter – counter-screen for HCV NS3 helicase inhibitors: DNA intercalator displacement | AID 1845 | 290,000 compounds, 0.17% hits | DNA fluorescent intercalator displacement, fluorescence | inhibition, % at 7.9 µM; in the data active = inhibition above about 37%;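 also: 0% = vehicle and 100% = reference compound; higher means more ethidium bromide displaced from hairpin DNA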
EBNA-1 inh – blocks EBNA-1 binding to DNA | inhibition, % at 14.8 µM | EBNA-1 DNA binding, fluorescence polarization | AID 1950 | 300,000 compounds, 0.34% hits; in the data active = inhibition above about 28%
ZTA DNA inh – ZTA (EBV) inhibition in EBNA-1 counter-screen. P03206. ZTA-DNA binding, fluorescence polarization. inhibition, % at 11 µM. 320,000 compounds, 0.15% hits. AID 2234; in the data active = inhibition above about 33%
Target sequence (P03206 whole entry, looked up): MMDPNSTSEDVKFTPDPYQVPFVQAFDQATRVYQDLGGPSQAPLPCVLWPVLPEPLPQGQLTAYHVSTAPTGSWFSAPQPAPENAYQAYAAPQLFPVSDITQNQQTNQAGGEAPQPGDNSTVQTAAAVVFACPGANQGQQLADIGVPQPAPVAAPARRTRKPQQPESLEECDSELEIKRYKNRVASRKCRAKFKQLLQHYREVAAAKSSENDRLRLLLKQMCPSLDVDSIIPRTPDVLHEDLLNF
* marks the source's active call; other numbers are inactive results; nt = no result shown.

SMILES | FGF22 binding | NS3 helicase inh | GRIN3A LBD mod | DNA FID counter | EBNA-1 inh | ZTA DNA inh
CO[C@@H]1CN(C)C(=O)c2cc(NC(=O)c3cnccn3)ccc2OC[C@@H](C)N(CC2CC2)C[C@@H]1C | 0.1 | nt | nt | nt | nt | nt
CCOC(=O)C1(CC2CC2)CCN(Cc2cn[nH]c2-c2cccc(F)c2)CC1 | 44.1* | -3.1 | -0.7 | 20.0 | 9.8 | 7.4
Cc1nc(C)c(C(=O)Nc2cccc(F)c2)s1 | -0.3 | -2.5 | 0.6 | -0.2 | -2.7 | 18.4
COc1ccc(/C=N/Nc2nc(N)cc(Cl)n2)cc1OC | -0.1 | 2.2 | 12.0* | -12.6 | 0.5 | -15.5
O=C(CN1C(=O)/C(=C2\SC(=S)N(CCS(=O)(=O)O)C2=O)c2ccccc21)Nc1cccc(Br)c1 | -0.2 | 31.8 | 11.9* | 57.6* | -2.7 | 0.7
CO/N=C/C(C#N)=C/c1cc(C(=O)c2ccc(F)cc2)cn1C | 43.0* | 2.7 | -0.9 | -5.3 | 9.8 | 5.7
C[C@H]1CCCCO[C@H](CN(C)C(=O)c2ccncc2)[C@@H](C)CN([C@@H](C)CO)C(=O)c2cc(NC(=O)Cc3ccccc3)ccc2O1 | 0.0 | nt | nt | nt | nt | nt
CCOc1ccc2nc(NC(=O)CSc3ccccc3)sc2c1 | nt | -3.7 | 29.5* | -2.9 | -8.8 | -14.1
Cc1ccc(C(=O)CSc2nc3ccccc3o2)cc1 | nt | 2.0 | 17.0* | -3.2 | 10.8 | -0.3
CC(=O)CC1c2cc(F)ccc2C=C(c2ccsc2)N1c1ccc(C#Cc2cncn2C)cc1 (stereo not given) | 1.8* | nt | nt | nt | nt | nt
COc1cc(C(=O)NCCc2cc3c(OC)ccc(OC)c3[nH]c2=O)cc(OC)c1OC | -0.4 | -0.1 | -2.8 | -37.3 | -1.7 | 15.6
C/C(=N\NC(=O)c1c(Cl)cnn1C)c1cccc(NC(=O)c2ccc(C)cc2)c1 | -0.1 | -3.0 | 2.4 | -31.6 | 3.5 | 5.6
CC(/C=N/NC(=O)c1cccc(F)c1)=C\c1ccccc1 | 0.6 | 12.8 | 4.7 | -18.9 | -11.6 | -8.7
Cc1cccc(S(=O)(=O)N2C[C@@H](O)COC[C@@H]3O[C@H](CC(=O)NCc4ccncn4)CC[C@H]32)c1 | 0.1 | nt | nt | nt | nt | nt
CO[C@H]1CN(C)C(=O)c2ccc(NC(C)=O)cc2OC[C@@H](C)N(Cc2ccccc2F)C[C@H]1C | -0.1 | nt | nt | nt | nt | nt
C[C@@H]1CN([C@@H](C)CO)C(=O)c2cc(NS(C)(=O)=O)ccc2O[C@@H](C)CCCCO[C@@H]1CN(C)Cc1ccc2c(c1)OCO2 | 0.1 | nt | nt | nt | nt | nt
CC(c1ccon1)N(C)C(=O)CCc1nnc(C2(c3ccc(Cl)cc3)CCC2)o1 (stereo not given) | 43.3* | 6.8 | -1.4 | -33.8 | 7.9 | 17.5
O=C(CCN1C(=O)c2cccc3cccc(c23)C1=O)Nc1ccccc1 | 43.2* | -1.0 | 0.2 | -1.6 | 5.0 | -5.2
Cn1c2ccccc2c2cc(/C=N/NC(=O)c3ccccc3F)ccc21 | -0.1 | 24.6 | -7.7 | -23.9 | -0.3 | -17.9
COc1cc(O)c(CC=C(C)C)c(O)c1C(=O)CCc1ccc(O)cc1 | 0.9 | nt | 18.6* | nt | 1.8 | -1.6
O=C(C[C@H]1C[C@H]2c3cc(NC(=O)NC4CCCCC4)ccc3O[C@H]2[C@@H](CO)O1)NCCc1ccccc1 | -0.3 | nt | nt | nt | nt | nt
O=C(NNC(=S)Nc1ccc(Cl)c(Cl)c1)c1cccc([N+](=O)[O-])c1 | nt | -7.2 | 21.5* | -3.5 | 6.6 | 0.7
Cc1oc(-c2cc(F)ccc2F)nc1CN1CCN(c2ncnc3ccccc23)CC1 | -0.1 | -15.7 | -1.2 | -17.6 | -19.3 | 1.3
Cc1cc2nc(CO)[nH]c2cc1C | -0.1 | -5.2 | 15.0* | -1.8 | -8.2 | -9.8
O=C(N[C@@H]1CC[C@H](CC(=O)N2CCOCC2)O[C@H]1CO)c1ccc2c(c1)OCO2 | 0.2 | nt | nt | nt | nt | nt
SMILES | FGF22 binding | NS3 helicase inh | GRIN3A LBD mod | DNA FID counter | EBNA-1 inh | ZTA DNA inh
Cc1ccc(NC(=O)c2ccc(S(=O)(=O)N3CCOCC3)cc2)cc1 | 0.0 | -0.1 | 0.8 | -15.2 | 10.9 | 6.3
C=CCOc1cccc(C(=O)N2CCC(CCC(=O)NC3CC3)CC2)c1 | -0.1 | 8.0 | 16.1* | -17.6 | -6.0 | 14.1
O=C(Nc1ccc(F)cc1)Nc1ccc2c(c1)[C@@H]1C[C@@H](CC(=O)N3CCOCC3)O[C@H](CO)[C@@H]1O2 | 0.1 | nt | nt | nt | nt | nt
O=C(COC(=O)c1cccnc1Cl)NCc1cccs1 | 43.3* | -1.5 | 1.3 | -5.7 | 1.8 | 12.1
O=C(C[C@@H]1C[C@@H]2c3cc(NC(=O)NC4CCCC4)ccc3O[C@@H]2[C@H](CO)O1)NCc1ccc(-c2ccccc2)cc1 | 0.1 | nt | nt | nt | nt | nt
Cc1ccc(C)c(S(=O)(=O)c2c(N)n(/N=C/c3ccco3)c3nc4ccccc4nc23)c1 | 0.0 | 10.6 | 36.1* | -12.3 | 3.1 | 7.2
C/[N+]([O-])=C/c1c(OCc2ccc(Cl)cc2Cl)ccc2ccccc12 | 44.9* | 3.8 | -3.5 | -3.1 | -1.8 | -1.4
CCOCCCNCc1cn(-c2ccc(F)cc2F)nc1-c1ccccc1C | 43.1* | -15.9 | 0.3 | 22.7 | 7.3 | -11.3
O=C(C[C@@H]1C[C@H]2c3cc(NC(=O)Nc4ccccc4F)ccc3O[C@H]2[C@H](CO)O1)NCc1cc(F)ccc1F | 0.5 | nt | nt | nt | nt | nt
COc1cccc(NC(=O)Nc2ccccc2C(N)=O)c1 | 0.7 | -1.7 | -6.3 | -1.6 | 5.1 | -22.8
COc1ccc2nc(N/C(N)=N/C(=S)Nc3ccc(C)c(C)c3)nc(C)c2c1 | nt | -7.7 | nt | -0.5 | 0.1 | -14.6
O=C(Nc1cccc(-c2nc3ccccc3s2)c1)c1ccc2c(c1)OCO2 | 0.9 | -5.5 | 10.2* | 0.2 | 8.7 | -2.2
C[C@H](CO)N1C[C@H](C)[C@H](CN(C)C(=O)Nc2ccc(C(F)(F)F)cc2)Oc2ccc(NC(=O)Nc3ccc(C(F)(F)F)cc3)cc2C1=O | -0.5 | nt | nt | nt | nt | nt
Cc1ccc(C(=O)c2sc3c(c2N)c(=O)[nH]c(=O)n3CCc2ccccc2)cc1 | nt | 1.9 | -14.2 | -2.4 | 5.9 | 4.8
O=C(C[C@H]1CC[C@H]2[C@@H](COC[C@@H](O)CN2C(=O)Nc2ccc(Cl)cc2)O1)NC1Cc2ccccc2C1 | -0.2 | nt | nt | nt | nt | nt
Cc1ccc(NC(=O)CCN2C(=O)c3cccc4cccc(c34)C2=O)cc1 | -0.1 | 4.9 | 4.6 | 0.9 | -16.0 | -10.3
N#Cc1cccc(NC(=O)NCCc2c[nH]c3ccccc23)c1 | 0.3 | 6.7 | 10.7* | -13.7 | 6.5 | -3.3
O=C(Nc1nc(-c2ccccn2)cs1)Nc1ccc(F)cc1F | 0.5 | 12.5 | 14.0* | -17.9 | 8.1 | 0.9
COc1ccc2nc(Nc3ccccc3OC)sc2c1 | 0.0 | -7.9 | 18.7* | 2.5 | 9.5 | 18.6
O=C(Nc1ccc(-c2nc3ccccc3[nH]2)cc1)C1CCCO1 (stereo not given) | 8.6* | 6.5 | 5.7 | -3.8 | 2.8 | 2.7
CC(=O)Nc1ccc(NC(=O)C(NS(=O)(=O)c2cccc3nsnc23)C(C)C)cc1 (stereo not given) | 0.0 | 13.6 | 10.5* | -7.8 | 0.0 | -9.6
